In ChEMBL document CHEMBL4364287, “Enhanced Inhibition of Influenza A Virus Adhesion by Di- and Trivalent Hemagglutinin Inhibitors” (J Med Chem, 2019):
Calls of active or inactive are those of the source. The calls are words filed in the database; no cut-off is given here.

Tests used:
[1] = system: Influenza A virus; experiment: (§1) Antiviral activity against Influenza A virus WU95 expressing Influenza A virus (A/Netherlands/178/1995(H3N2)) H3 hemagglutinin infected in MDCK2 cells at 20 nM preincubated with virus for 4 hrs followed by cell infection and measured after 2 hrs by DAPI staining-based assay; format: functional, organism-based
In short: (§2)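 WU95 was preincubated 4 h at room temperature in Opti-mem with or without 15 µM compound, ±10 µM oseltamivir carboxylate. The mixture was diluted 500-fold onto confluent MDCK-II for 2 h, giving end concentrations of 30 nM compound, 20 nM OC and MOI 0.01. Cells were washed, kept overnight at 37 °C with 10 nM bafilomycin, then fixed and nucleoprotein-immunostained.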

[2] = system: Influenza A virus (A/Netherlands/178/1995(H3N2)); experiment: Inhibition of sensor loaded biotinylated-LAMP1 binding to Influenza A virus (A/Netherlands/178/1995(H3N2)) H3 hemagglutinin expressed in Influenza virus WU95 at 20 uM in presence of NA inhibitor oseltamivir carboxylate by biolayer interferometric analysis
In short: (§3)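 OctetRed BLI: streptavidin sensors were saturated with biotinylated LAMP1 in PBS pH 7.4. They were dipped into WU95 (8 HAU, 2.5 × 10^8 particles per well) preincubated 4 h at room temperature with compound and 10 µM (end concentration) oseltamivir carboxylate. Initial binding rate was compared with a no-compound control.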

[3] = system: Influenza A virus; experiment: as §1, with “assessed as reduction in virus-induced cytopathogenicity” for “at 20 nM”, “3 days” for “2 hrs”; format: functional, organism-based
In short: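 WU95 virus was preincubated 4 h at room temperature in Opti-mem with varying compound concentrations. It was then inoculated onto confluent MDCK-II cells at MOI 0.005 and held 3 days with 1 µg/ml TPCK-trypsin to allow multiple rounds of infection. Cells were fixed and DAPI-stained, and monolayers inspected visually; absence of stained cells was taken as cell killing.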

[4] = Inhibition of sensor loaded biotinylated-LAMP1 binding to Influenza A virus (A/Netherlands/178/1995(H3N2)) H3 hemagglutinin expressed in Influenza virus WU95 in presence of NA inhibitor oseltamivir carboxylate by biolayer interferometric analysis; in short: as §3
[5] = system: Influenza A virus (A/Netherlands/178/1995(H3N2)); experiment: Potency index, ratio of compound 7 IC50 to test compound IC50 for inhibition of sensor loaded biotinylated-LAMP1 binding to Influenza A virus (A/Netherlands/178/1995(H3N2)) H3 hemagglutinin expressed in Influenza virus WU95
[6] = system: Influenza A virus (A/Netherlands/178/1995(H3N2)); experiment: Inhibition of sensor loaded biotinylated-LAMP1 binding to Influenza A virus (A/Netherlands/178/1995(H3N2)) H3 hemagglutinin expressed in Influenza virus WU95 at 3 uM in presence of NA inhibitor oseltamivir carboxylate by biolayer interferometric analysis; in short: as §3
[7] = system: Influenza A virus (A/Bilthoven/1761/1976(H3N2)); experiment: Inhibition of sensor loaded biotinylated-LAMP1 binding to Influenza A virus (A/Bilthoven/1761/1976(H3N2)) H3 hemagglutinin expressed in Influenza virus VI75 at 3 uM by biolayer interferometric analysis
In short: (§4)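 BLI with streptavidin sensors loaded to saturation with biotinylated LAMP1 (PBS, pH 7.4). VI75 virus was preincubated 4 h at room temperature with 3 µM compound, without or with 10 µM oseltamivir carboxylate. Initial virus binding rate was compared with a compound-free control.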

[8] = system: Influenza A virus (A/Bilthoven/1761/1976(H3N2)); experiment: Inhibition of sensor loaded biotinylated-LAMP1 binding to Influenza A virus (A/Bilthoven/1761/1976(H3N2)) H3 hemagglutinin expressed in Influenza virus VI75 at 3 uM in presence of NA inhibitor oseltamivir carboxylate by biolayer interferometric analysis; in short: as §4
[9] = system: Influenza A virus; experiment: Antiviral activity against Influenza A virus WU95 expressing Influenza A virus (A/Netherlands/178/1995(H3N2)) H3 hemagglutinin infected in MDCK2 cells preincubated with virus for 4 hrs followed by cell infection and measured at 7 hrs post-infection by DAPI staining-based assay; format: functional, organism-based
In short: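 Single-cycle infection: WU95 in Opti-mem was preincubated 4 h at room temperature with varying compound concentrations. Confluent MDCK-II cells were inoculated in triplicate at MOI 0.005 and fixed at 7 h post-infection in methanol (−20 °C, 5 min). Cells were immunostained for nucleoprotein (HB65, Alexa 488 secondary), counterstained with DAPI, and infected cells per well were counted.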

[10] = system: MDCK-II; experiment: Cytotoxicity against MDCK2 cells assessed as reduction in cell viability measured after 24 hrs by WST1 assay; format: cell-based, Canis lupus familiaris; conditions: dog
In short: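 MDCK-II cells were incubated 24 h in Opti-mem with compounds at different concentrations. Cell number and viability were then read by WST-1 assay.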

[11] = Inhibition of Influenza A virus (A/Netherlands/178/1995(H3N2)) H3 hemagglutinin expressed in Influenza virus WU95 assessed as reduction in human erythrocytes hemagglutination preincubated for 4 hrs followed by erythrocytes addition and measured after 2 hrs; format: cell-based
In short: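 Four hemagglutination units of virus were preincubated 4 h at room temperature with limiting compound dilutions in the presence of oseltamivir carboxylate. Then 0.5% (v/v) erythrocytes were added for 2 h at 4 °C. The lowest inhibiting concentration was recorded; two experiments were run in duplicate and means are reported.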

[12] = system: Influenza A virus (A/Netherlands/178/1995(H3N2)); experiment: Potency index, ratio of compound 8 IC50 to test compound IC50 for Inhibition of Influenza A virus (A/Netherlands/178/1995(H3N2)) H3 hemagglutinin expressed in Influenza virus WU95 assessed as reduction in human erythrocytes hemagglutination; format: cell-based
[13] = system: Influenza A virus; experiment: Antiviral activity against Influenza A virus WU95 expressing Influenza A virus (A/Netherlands/178/1995(H3N2)) H3 hemagglutinin infected in MDCK2 cells at 30 nM preincubated with virus for 4 hrs followed by cell infection and measured after 2 hrs by DAPI staining-based assay; format: functional, organism-based; in short: as §2
[14] = system: Influenza A virus; experiment: as §1, with “cells at 30 nM preincubated” for “cells at 20 nM preincubated”, “2 hrs in presence of 20 nM NA inhibitor oseltamivir carboxylate by DAPI” for “2 hrs by DAPI”; format: functional, organism-based; in short: as §2

With `CCC(CC)O[C@@H]1C=C(C(=O)O)C[C@H](N)[C@H]1NC(C)=O` the Activity [1] was “Active”.

In the case of `CC(=O)N[C@H]1[C@H](O[C@H]2[C@@H](O)[C@@H](CO)O[C@@H](O[C@H]3[C@H](O)[C@@H](O)[C@H](n4cc(-c5ccc(-c6cn(CCCC(=O)Nc7cccc(-c8cc(-c9cccc(NC(=O)CCCn%10cc(-c%11ccc(-c%12cn([C@@H]%13O[C@H](CO)[C@@H](O[C@@H]%14O[C@H](CO)[C@H](O)[C@H](O[C@@H]%15O[C@H](CO)[C@@H](O[C@@H]%16O[C@H](CO)[C@H](O)[C@H](O)[C@H]%16O)[C@H](O)[C@H]%15NC(C)=O)[C@H]%14O)[C@H](O)[C@H]%13O)nn%12)cc%11)nn%10)c9)cc(-c9cccc(NC(=O)CCCn%10cc(-c%11ccc(-c%12cn([C@@H]%13O[C@H](CO)[C@@H](O[C@@H]%14O[C@H](CO)[C@H](O)[C@H](O[C@@H]%15O[C@H](CO)[C@@H](O[C@@H]%16O[C@H](CO)[C@H](O)[C@H](O)[C@H]%16O)[C@H](O)[C@H]%15NC(C)=O)[C@H]%14O)[C@H](O)[C@H]%13O)nn%12)cc%11)nn%10)c9)c8)c7)nn6)cc5)nn4)O[C@@H]3CO)[C@@H]2O)O[C@H](CO)[C@@H](O[C@@H]2O[C@H](CO)[C@H](O)[C@H](O)[C@H]2O)[C@@H]1O`, the inhibition [2] is reported as “inactive”.

In the case of `CC(=O)N[C@H]1[C@H](O[C@H]2[C@@H](O)[C@@H](CO)O[C@@H](O[C@H]3[C@H](O)[C@@H](O)[C@H](OCc4cn(CCCC(=O)Nc5cccc(-c6cc(-c7cccc(NC(=O)CCCn8cc(CO[C@@H]9O[C@H](CO)[C@@H](O[C@@H]%10O[C@H](CO)[C@H](O)[C@H](O[C@@H]%11O[C@H](CO)[C@@H](O[C@@H]%12O[C@H](CO[C@]%13(C(=O)O)C[C@H](O)[C@@H](NC(C)=O)[C@H]([C@H](O)[C@H](O)CO)O%13)[C@H](O)[C@H](O)[C@H]%12O)[C@H](O)[C@H]%11NC(C)=O)[C@H]%10O)[C@H](O)[C@H]9O)nn8)c7)cc(-c7cccc(NC(=O)CCCn8cc(CO[C@@H]9O[C@H](CO)[C@@H](O[C@@H]%10O[C@H](CO)[C@H](O)[C@H](O[C@@H]%11O[C@H](CO)[C@@H](O[C@@H]%12O[C@H](CO[C@]%13(C(=O)O)C[C@H](O)[C@@H](NC(C)=O)[C@H]([C@H](O)[C@H](O)CO)O%13)[C@H](O)[C@H](O)[C@H]%12O)[C@H](O)[C@H]%11NC(C)=O)[C@H]%10O)[C@H](O)[C@H]9O)nn8)c7)c6)c5)nn4)O[C@@H]3CO)[C@@H]2O)O[C@H](CO)[C@@H](O[C@@H]2O[C@H](CO[C@]3(C(=O)O)C[C@H](O)[C@@H](NC(C)=O)[C@H]([C@H](O)[C@H](O)CO)O3)[C@H](O)[C@H](O)[C@H]2O)[C@@H]1O`, the Activity [3] is reported as “Active”, the IC50 [4] is reported as 4.3 µM and the Ratio IC50 [5] is reported as 71. The inhibition [6] was “Active”, the inhibition [7] was “Active” and the inhibition [8] was “Active”. The IC50 [9] was 15 µM and the Activity [10] was “Non-Toxic”.

With `CC(=O)N[C@H]1[C@H](O[C@H]2[C@@H](O)[C@@H](CO)O[C@@H](O[C@H]3[C@H](O)[C@@H](O)[C@H](n4cc(-c5ccc(-c6cn(CCCC(=O)Nc7cccc(-c8cc(-c9cccc(NC(=O)CCCn%10cc(-c%11ccc(-c%12cn([C@@H]%13O[C@H](CO)[C@@H](O[C@@H]%14O[C@H](CO)[C@H](O)[C@H](O[C@@H]%15O[C@H](CO)[C@@H](O[C@@H]%16O[C@H](CO[C@]%17(C(=O)O)C[C@H](O)[C@@H](NC(C)=O)[C@H]([C@H](O)[C@H](O)CO)O%17)[C@H](O)[C@H](O)[C@H]%16O)[C@H](O)[C@H]%15NC(C)=O)[C@H]%14O)[C@H](O)[C@H]%13O)nn%12)cc%11)nn%10)c9)cc(-c9cccc(NC(=O)CCCn%10cc(-c%11ccc(-c%12cn([C@@H]%13O[C@H](CO)[C@@H](O[C@@H]%14O[C@H](CO)[C@H](O)[C@H](O[C@@H]%15O[C@H](CO)[C@@H](O[C@@H]%16O[C@H](CO[C@]%17(C(=O)O)C[C@H](O)[C@@H](NC(C)=O)[C@H]([C@H](O)[C@H](O)CO)O%17)[C@H](O)[C@H](O)[C@H]%16O)[C@H](O)[C@H]%15NC(C)=O)[C@H]%14O)[C@H](O)[C@H]%13O)nn%12)cc%11)nn%10)c9)c8)c7)nn6)cc5)nn4)O[C@@H]3CO)[C@@H]2O)O[C@H](CO)[C@@H](O[C@@H]2O[C@H](CO)[C@H](O)[C@H](O)[C@H]2O)[C@@H]1O` the IC50 [4] was 0.71 µM, the Ratio IC50 [5] was 428 and the inhibition [6] was “Active”. The inhibition [7] was “Active”, the inhibition [8] was “Active” and the Ki [11] was 10.3 µM. For the same compound, the Ratio IC50 [12] was 35, the Activity [13] was “Active” and the Activity [14] was “Active”.

For `C#CCO[C@@H]1O[C@H](CO)[C@@H](O[C@@H]2O[C@H](CO[C@]3(C(=O)O)C[C@H](O)[C@@H](NC(C)=O)[C@H]([C@H](O)[C@H](O)CO)O3)[C@H](O)[C@H](O)[C@H]2O)[C@H](O)[C@H]1NC(C)=O`, the IC50 [4] was 304 µM.

For `CC(=O)N[C@H]1[C@H]([C@H](O)[C@H](O)CO)O[C@@](OC[C@H]2O[C@@H](O[C@H]3[C@H](O)[C@@H](O)[C@H](OCc4cn([C@@H]5O[C@H](CO)[C@@H](n6cc(-c7ccc(-c8cn([C@H]9[C@H](O)[C@@H](O)[C@H](n%10cc(CO[C@@H]%11O[C@H](CO)[C@@H](O[C@@H]%12O[C@H](CO[C@]%13(C(=O)O)C[C@H](O)[C@@H](NC(C)=O)[C@H]([C@H](O)[C@H](O)CO)O%13)[C@H](O)[C@H](O)[C@H]%12O)[C@H](O)[C@H]%11O)nn%10)O[C@@H]9CO)nn8)cc7)nn6)[C@H](O)[C@H]5O)nn4)O[C@@H]3CO)[C@H](O)[C@@H](O)[C@H]2O)(C(=O)O)C[C@@H]1O`, the IC50 [4] was 13 µM and the Ratio IC50 [5] was 23.

`CC(=O)N[C@H]1[C@H]([C@H](O)[C@H](O)CO)O[C@@](OC[C@H]2O[C@@H](O[C@H]3[C@H](O)[C@@H](O)[C@H](OCc4cn(CCCC(=O)Nc5cccc(-c6cc(-c7cccc(NC(=O)CCCn8cc(CO[C@@H]9O[C@H](CO)[C@@H](O[C@@H]%10O[C@H](CO[C@]%11(C(=O)O)C[C@H](O)[C@@H](NC(C)=O)[C@H]([C@H](O)[C@H](O)CO)O%11)[C@H](O)[C@H](O)[C@H]%10O)[C@H](O)[C@H]9O)nn8)c7)cc(-c7cccc(NC(=O)CCCn8cc(CO[C@@H]9O[C@H](CO)[C@@H](O[C@@H]%10O[C@H](CO[C@]%11(C(=O)O)C[C@H](O)[C@@H](NC(C)=O)[C@H]([C@H](O)[C@H](O)CO)O%11)[C@H](O)[C@H](O)[C@H]%10O)[C@H](O)[C@H]9O)nn8)c7)c6)c5)nn4)O[C@@H]3CO)[C@H](O)[C@@H](O)[C@H]2O)(C(=O)O)C[C@@H]1O` showed an IC50 [4] of 15 µM, a Ratio IC50 [5] of 20 and a Ki [11] of 53 µM. For the same compound, the Ratio IC50 [12] was 7.
